Measurements of several laboratories.
mraY: mraY (Staphylococcus aureus, UniProt Q2FZ93)
TACR1: Substance-P receptor (TACR1, Homo sapiens, UniProt P25103)
HTR2B: 5-hydroxytryptamine receptor 2B (HTR2B, Homo sapiens, UniProt P41595)
HTR2C: 5-hydroxytryptamine receptor 2C (HTR2C, Homo sapiens, UniProt P28335)

Structure (SMILES)	target	read-out	action	method	tested at	inhibition
CCCCCCC#Cc1cncc(-c2nnc(SC[C@H]3O[C@@H](n4ccc(=O)[nH]c4=O)[C@H](O)[C@@H]3O)n2C)c1	mraY	cell-free assay	inhibitor	–	250 µM	0%
Cc1cc(F)cc2c(CCC(=O)N[C@@H]3C(=O)NC[C@H]3O)c(-c3ccc(F)cc3)[nH]c12	TACR1	cell-free assay	–	–	10 µM	25%
CCCCCCC#Cc1cncc(-c2nnc(SCc3cc([N+](=O)[O-])cc([N+](=O)[O-])c3)n2CCCN)c1	mraY	cell-free assay	inhibitor	–	250 µM	100%
COc1cc2c3c(c1OC)-c1c(OC)ccc(-c4ccc(C#N)cc4)c1CC3N(C)CC2 (stereo not drawn)	HTR2B	ligand displacement	–	radioligand	10 µM	65%
C#Cc1cc(-c2cc(Nc3nc(N[C@@H](C)c4ccc(F)cn4)ncc3Cl)n[nH]2)ccc1C=O	Serine/threonine-protein kinase SIK1 (SIK1, Homo sapiens, UniProt P57059)	enzyme activity	inhibitor	–	0.2 µM	82.4%
CCCCCCC#Cc1cncc(-c2nnc(SCCCn3ccc(=O)[nH]c3=O)n2C)c1	mraY	enzyme activity	inhibitor	–	100 µM	7%
COc1cc2c3c(c1OC)-c1c(OC)ccc(NC(C)=O)c1CC3N(C)CC2 (stereo not drawn)	HTR2C	ligand displacement	–	radioligand	10 µM	3%
CCN1/C(=C/C(C)=O)Sc2ccc(F)cc21	TACR1	ligand displacement	–	radioligand	10 µM	20.8%
CC[N+]1(C)CCc2cc(OC)c(OC)c3c2C1Cc1cccc(OC)c1-3 (stereo not drawn)	HTR2C	ligand displacement	–	radioligand	10 µM	-19%
NC/C(=C\F)COc1cccc(Cn2c(=S)[nH]c(=O)c3[nH]cnc32)c1	HTR2B	ligand displacement	–	radioligand	10 µM	< 50%
CCCCCCC#Cc1cncc(-c2nnc(SCc3cc(=O)[nH]c4ccccc34)n2C)c1	mraY	cell-free assay	inhibitor	–	250 µM	30%
COc1cc2c3c(c1OC)-c1c(OC)ccc(N4CCOCC4)c1CC3N(C)CC2 (stereo not drawn)	HTR2C	ligand displacement	–	radioligand	10 µM	50%
